Compound activity (PubChem)
CaV13 ICDI inh: Disruptors of the CACNA1D IQ motif to Ca2+-dependent inactivation inhibitor domain association, primary screening, Förster resonance energy transfer in intact living …. HEK cells, CFP/YFP FRET ICDI-IQ, plate reader, 10 min; percent FRET-ratio fall versus neutral wells. inhibition, % at 12.3 µM. hit rate 0.098% among 340,000;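 active = mean replicate inhibition of at least 30% and at least 1% of replicates passing that level; inconclusive = only one of the two criteria is met; inactive = neither criterion is met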;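 note: 0% = median of the neutral control wells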
TROY NFkB inh: blocks TROY-dependent signaling in reporter cells | AID 1347056 | Q293 LMP1-TROYcd NF-kB luciferase reporter, 4 h | hit rate 0.98% among 360,000 | inhibition, % at 10 µM;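 active = compounds whose plate-normalised and pattern-corrected inhibition of the luciferase reporter signal at the single screening dose is 50% or more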
TWEAK Fn14 block: blocks TWEAK-Fn14 interaction in a reporter cell assay; inhibition, % at 10 µM; hit rate 2% among 360,000; TWEAK-stimulated Fn14 reporter cells, luciferase luminescence, 8 h; in the data active = inhibition above about 50%
Xi reactivation: reactivates the inactive X chromosome in mouse fibroblasts; XiGFP mouse fibroblasts, % GFP-positive cells imaging, 3 d; cells co-treated with 5-aza-dC sensitizer; scaled so ellipticine positive control = 100%; activation, % at 7.58 µM; hit rate 0.055% among 360,000;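 active = mean normalized replicate activation at least 10% and every replicate at or above 10%; inconclusive = only one of the two criteria met; inactive = mean below 10% and not all replicates reach 10%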;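 note: 0% = median of on-plate neutral control wells and 100% = ellipticine 6 µM median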
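material = 68-5-11 XiGFP fibroblast line | medium = DMEM plus 5-aza-dC sensitizer | schedule = 3 days compound exposure | benchmarks = positive control ellipticine, 6 µM final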
LGR2 antag: blocks bursicon-induced cAMP signaling via Drosophila LGR2 | HEK293 LGR2, CRE-luciferase, bursicon-stimulated, 4 h | inhibition, % at 9.99 µM | hit rate 0.35% among 380,000 | AID 720647;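 active = drop in luminescence signal, shown as inhibition above about 50% in the replicate tests, limit read from the data, passing the limit was not always enough; inconclusive = probably only some replicates passing the limit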;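 note: agonist challenge used bursicon conditioned medium at about half maximal strength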
Starred values were filed as active, the others as inactive; ? = inconclusive; / = no result shown; + = active, no number; ! = not active in a repeat. The list is not random: actives were taken first. Their share in the collection is about 2%.

SMILES	CaV13 ICDI inh	TROY NFkB inh	TWEAK Fn14 block	Xi reactivation	LGR2 antag
C[C@@H]1CN([C@@H](C)CO)C(=O)c2cc(C#CC3CCCC3)cnc2O[C@@H]1CN(C)Cc1ccncc1	/	/	/	-0.4	9.7
Cn1c(/C=N/Nc2nc3ccccc3[nH]2)nc2ccccc21	-52.0	-43.0	-1.0	-0.1	-2.6
Cc1ccc(-c2csc3ncnc(SCC(=O)Nc4nnc(C)s4)c23)cc1	-6.2	14.8	-2.9	/	/
CCS(=O)(=O)N1CC2(CN(Cc3ccc(OC)cc3)[C@@H](CO)c3c2c2ccc(OC)cc2n3C)C1	/	/	/	0.1	22.0
COCCCNS(=O)(=O)c1ccc2[nH]c3c(c2c1)CCCCC3	-19.4	7.8	84.0*	0.2	-18.1
CS(=O)(=O)N1[C@@H](C#N)[C@@H](c2ccc(C#CC3CC3)cc2)[C@@H]1CO	/	/	/	0.0	-0.9
COc1ccc(-c2csc(NC(=O)c3ccc(N4C(=O)CCC4=O)cc3)n2)cc1	-6.5	43.7	15.1	0.0	2.4
O=C(O)c1cc(-c2ccc(/C=C3/SC(=S)N(Cc4ccccc4)C3=O)o2)ccc1Cl	-37.4	51.8*	33.6	0.3	?
CCCNC(=O)[C@H]1[C@H](CO)[C@H]2Cn3c(ccc(-c4ccccc4F)c3=O)[C@@H]1N2CCC	/	/	/	0.6	-35.3
O=C(Nc1nc(-c2ccccc2)c(C(=O)c2ccccc2)s1)c1ccc(S(=O)(=O)N2CCCCC2)cc1	-2.8	14.6	51.5*	0.0	-2.2
Cc1ccc(S(=O)(=O)N(C)C)cc1NC(=S)NC12CC3CC(CC(C3)C1)C2	-4.4	5.0	-11.8	0.2	-6.3
COc1ccc(-c2cc(C(=O)NN)[nH]n2)cc1	-4.8	41.0	53.3*	0.1	-14.3
COC(=O)C[C@@H]1CC[C@@H]2[C@H](COc3ccc(NS(=O)(=O)c4ccc(F)cc4)cc3C(=O)N2C)O1	/	/	/	0.0	1.5
Brc1ccc(N=Nc2ccc3ccccc3n2)cc1	-18.4	75.8*	99.1*	0.1	95.3*
C/C=C(/C)C(=O)O[C@@H]1c2c(ccc3ccc(=O)oc23)O[C@@H]1C(C)(C)OC(=O)/C(C)=C\C	-9.6	-4.6	-3.8	-0.1	57.7*
C[C@H]1CN([C@@H](C)CO)C(=O)c2c(c3ccccc3n2C)-c2ccccc2CO[C@H]1CN(C)S(=O)(=O)c1cn(C)cn1	/	/	/	0.1	-6.8
CC(=O)Oc1ccc(C23c4ccccc4C2(OC(C)=O)c2cc(OC(C)=O)ccc23)cc1 (configuration not stated)	-3.1	34.1	89.3*	0.1	11.1
COc1ccc(NC(=O)Nc2ccc3c(c2)C(=O)N([C@H](C)CO)C[C@H](C)[C@@H](CN(C)C(=O)Nc2ccc(F)cc2)O3)cc1	/	/	/	-0.8	14.4
CCc1ccc(/C=C2\SC(=S)N(CCCC(=O)Nc3cc(C)on3)C2=O)cc1	-11.4	80.5*	69.9*	-0.1	17.6
Cc1ccc(-n2c(O)c(/C=N/Nc3ccc(S(=O)(=O)N4CCOCC4)cc3[N+](=O)[O-])c3ccccc3c2=O)c(C)c1	-5.1	41.6	82.4*	0.0	45.4
COc1ccc2nc3cc(Cl)ccc3c(Nc3cc(C(C)C)c(O)cc3C)c2c1	2.5	25.7	62.8*	0.0	9.6
Cc1nnc(N/N=C/c2ccc(Br)cc2)n1N	-1.2	-23.6	-0.1	0.0	-8.8
O=C(/C(=C/c1ccc(Cl)cc1)c1nc2ccccc2[nH]1)c1ccccc1	/	-52.3	79.4*	/	/
COc1ccc(S(=O)(=O)Nc2ccc3c(c2)C(=O)N([C@H](C)CO)C[C@@H](C)[C@@H](CN(C)Cc2ccc(C(=O)Nc4ccccc4N)cc2)O3)cc1	/	/	/	-0.1	-8.9
CC(=NNC(=S)N1CCN(c2ccccn2)CC1)c1ccccn1	-2.4	-4.1	-4.0	-0.1	-16.9
SMILES	CaV13 ICDI inh	TROY NFkB inh	TWEAK Fn14 block	Xi reactivation	LGR2 antag
Cc1ccc(S(=O)(=O)N[C@@H]2CC[C@H](CC(=O)N3CCc4ccccc4C3)O[C@H]2CO)cc1	/	/	/	0.1	-6.9
FC(F)(F)c1cnc(NNC(=S)Nc2ccc(Cl)cc2)c(Cl)c1	-12.1	59.2*	61.0*	0.0	49.1
CC(=O)Nc1ccc2nc(-c3ccccc3)cn2c1	-4.2	-53.8	17.6	0.0	-45.4
C[C@@H]1CN([C@H](C)CO)C(=O)c2cc(NC(=O)Nc3cccc4ccccc34)ccc2O[C@@H](C)CCCCO[C@@H]1CN(C)S(=O)(=O)c1cn(C)cn1	/	/	/	0.1	3.1
O=C(Nc1cccc(Cl)c1)c1cccc(Oc2ccc([N+](=O)[O-])cc2Cl)c1	-5.1	43.5	82.1*	0.1	-9.7
COc1ccc(C2c3sc(=O)[nH]c3SC3C(=O)N(c4ccccc4)C(=O)C32)cc1 (configuration not stated)	-5.1	-32.5	-18.8	0.1	6.3
COc1ccc(-c2cn[nH]c2-c2ccc(O)cc2O)cc1	-4.2	45.5	73.8*	0.3	16.5
COc1cccc2c1C(=O)c1c(O)c3c(c(O)c1C2=O)C[C@@](O)(C(C)=O)C[C@@H]3O[C@H]1C[C@H](N)[C@H](O)[C@H](C)O1	-5.8	69.4*	95.7*	0.5	99.7*
CCC(C)(C)C1CCc2c(sc(NC(=O)c3ccoc3C)c2C(N)=O)C1 (configuration not stated)	-3.8	62.9*	16.8	/	/
CCn1c2ccccc2c(=O)c2ccccc21	+	-9.0	-3.2	-0.1	-54.5
O=C(Oc1cccc(C(=S)N2CCOCC2)c1)c1ccccc1	-7.0	6.2	82.1*	0.2	1.2
COc1ccc(NC(=O)C2c3ccccc3OCC(=O)N2C2CC2)cc1 (configuration not stated)	-1.6	-14.9	0.9	0.0	-1.3
C[C@@H](NC(=O)C[C@@H]1CC[C@H](NC(=O)Nc2ccc3c(c2)OCO3)[C@@H](CO)O1)c1ccccc1	/	/	/	5.7	-3.4
Cc1ccc(S(=O)(=O)Nc2ccc3c(c2)C(=O)N([C@H](C)CO)C[C@@H](C)[C@H](CN(C)S(=O)(=O)c2ccc(Cl)cc2)O3)cc1	/	/	/	-1.0	-5.6
COc1cc(C=NOC(=O)Nc2ccccc2)cc(OC)c1OC	-5.6	-28.9	-37.5	0.2	-57.7
Cc1ccccc1/C=N/NC(=O)CSc1nc2ccccc2o1	-4.8	48.4	65.0*	0.1	-35.0
O=C(c1nnsc1S(=O)c1ccc(Cl)cc1)N1CCOCC1 (configuration not stated)	-5.6	50.9*	86.3*	0.0	/
CCN(CC)S(=O)(=O)c1ccc(Cl)c(NC(=O)COC(=O)c2ccc(O)cc2)c1	0.6	41.1	14.8	0.1	1.0
O=[N+]([O-])c1ccc(N2CCN(C(=S)Nc3ccccc3)CC2)cc1	-2.1	1.3	-4.4	0.4	24.1
COc1ccc(-n2cc(C(=O)c3ccccc3O)cn2)cc1	2.2	48.5	60.9*	0.4	?
COc1cc2sc3ccc(C#Cc4ccc(N)cc4)cc3c(=O)c2cc1OC	-4.1	-25.9	-115.4	0.0	-28.0
CN1C(=O)c2cc(NC(=O)c3cccc(C(F)(F)F)c3)ccc2OC[C@H]2O[C@@H](CC(=O)O)CC[C@H]21	/	/	/	0.1	7.1
COc1cc(-c2noc(C)c2C(=O)NCc2ccc3c(c2)OCO3)cc(OC)c1OC	-9.8	9.0	2.4	0.1	9.3
